Results taken from ChEMBL document CHEMBL1122239, “Synthesis and biological properties of new hexapeptide substrates for vitamin K dependent carboxylase. Evidence for X-Pro cis/trans amide bond interconversions in prothrombin precursor fragment 18-23” (J Med Chem, 1983).

T1: Vitamin K-dependent gamma-carboxylase (Rattus norvegicus) (UniProt O88496)
T1 sequence (whole entry): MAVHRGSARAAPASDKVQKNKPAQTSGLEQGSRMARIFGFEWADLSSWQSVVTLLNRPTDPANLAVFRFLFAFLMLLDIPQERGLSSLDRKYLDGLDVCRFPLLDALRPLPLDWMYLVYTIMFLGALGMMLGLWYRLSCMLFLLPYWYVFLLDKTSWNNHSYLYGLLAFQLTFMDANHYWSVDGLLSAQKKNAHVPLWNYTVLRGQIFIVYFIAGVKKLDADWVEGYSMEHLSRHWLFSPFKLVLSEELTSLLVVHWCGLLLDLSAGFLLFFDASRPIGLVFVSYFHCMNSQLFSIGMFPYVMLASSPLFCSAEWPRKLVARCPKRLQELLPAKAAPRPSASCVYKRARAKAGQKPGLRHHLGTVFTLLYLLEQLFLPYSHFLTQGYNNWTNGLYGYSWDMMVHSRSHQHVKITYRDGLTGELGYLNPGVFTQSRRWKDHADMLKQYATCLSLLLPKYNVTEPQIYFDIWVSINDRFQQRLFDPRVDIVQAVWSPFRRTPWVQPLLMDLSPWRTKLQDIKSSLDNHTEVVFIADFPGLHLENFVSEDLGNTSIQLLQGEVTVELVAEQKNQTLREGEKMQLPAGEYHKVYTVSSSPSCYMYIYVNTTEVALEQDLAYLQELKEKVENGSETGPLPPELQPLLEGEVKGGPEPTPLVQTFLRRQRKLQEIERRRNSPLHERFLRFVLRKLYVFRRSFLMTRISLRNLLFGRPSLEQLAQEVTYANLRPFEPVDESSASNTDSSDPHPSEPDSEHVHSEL


What was measured:
Type in all cases: functional
[1] = molecular target: T1, Vitamin K-dependent gamma-carboxylase (Rattus norvegicus); test: Compound was evaluated as substrates for vitamin K dependent carboxylase and percent CO2 incorporation was determined at 1 mM concentrations
Summary of the method: (§1)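 Vitamin K dependent carboxylase, which needs O2, reduced vitamin K and CO2, was given each hexapeptide directly as substrate at 0.25, 1, 4.25 or 5.5 mM. Carboxylation of Glu to Gla was reported as percent CO2 incorporation. The full assay procedure is given only by reference to earlier work.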

[2] = molecular target: T1, Vitamin K-dependent gamma-carboxylase (Rattus norvegicus); test: Compound was evaluated as substrates for vitamin K dependent carboxylase and percent CO2 incorporation was determined at 4.25 mM concentrations; summary of the method: as §1
[3] = molecular target: T1, Vitamin K-dependent gamma-carboxylase (Rattus norvegicus); test: Compound was evaluated as substrates for vitamin K dependent carboxylase and percent CO2 incorporation was determined at 0.25 mM concentrations; summary of the method: as §1
[4] = Carboxylation of 0.25 mM Phe-Leu-Glu-Glu-Leu at a concentration of 1 mM
Summary of the method: (§2)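 Inhibition format: the hexapeptide was added at 1, 4.25 or 5.5 mM to a carboxylase reaction containing 0.25 mM H-Phe-Leu-Glu-Glu-Leu-OH as the reference substrate. Carboxylation of the pentapeptide was reported as a percentage. The detailed assay procedure is given only by reference to earlier work.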

[5] = Carboxylation of 0.25 mM Phe-Leu-Glu-Glu-Leu at a concentration of 4.25 mM; summary of the method: as §2
[6] = Carboxylation of 0.25 mM Phe-Leu-Glu-Glu-Leu at a concentration of 5.5 mM; summary of the method: as §2
[7] = molecular target: T1, Vitamin K-dependent gamma-carboxylase (Rattus norvegicus); test: Compound was evaluated as substrates for vitamin K dependent carboxylase and percent CO2 incorporation was determined at 5.5 mM concentrations; summary of the method: as §1
[8] = substrate: CC(C)C[C@H](NC(=O)[C@@H](N)CC(N)=O)C(=O)N[C@@H](CCC(=O)O)C(=O)N[C@@H](CCCN=C(N)N)C(=O)N[C@@H](CCC(=O)O)C(=O)N[C@@H](CS)C(=O)O; test: (§3) Compound was evaluated as substrates for vitamin K dependent carboxylase; summary of the method: as §1
[9] = substrate: CC(C)C[C@H](NC(=O)[C@H](CCC(=O)O)NC(=O)[C@H](CCC(=O)O)NC(=O)[C@H](CC(C)C)NC(=O)[C@@H](N)Cc1ccccc1)C(=O)O; test: as §3; summary of the method: as §1
[10] = substrate: CC(C)C[C@H](NC(=O)[C@H](CC(N)=O)NC(=O)[C@H]1CSSC[C@H](NC(=O)[C@H](CCC(=O)O)NC(=O)[C@H](CCCN=C(N)N)NC(=O)[C@H](CCC(=O)O)NC(=O)[C@H](CC(C)C)NC(=O)[C@@H](N)CC(N)=O)C(=O)N[C@@H](CC(C)C)C(=O)N[C@H](CCC(=O)O)C(=O)N[C@@H](CCC(=O)O)C(=O)N2CCC[C@@H]2C(=O)N1)C(=O)N[C@@H](CCC(=O)O)C(=O)N[C@@H](CCCN=C(N)N)C(=O)N[C@@H](CCC(=O)O)C(=O)N[C@@H](CS)C(=O)O; test: as §3; summary of the method: as §1
[11] = substrate: CC(C)C[C@H]1NC(=O)[C@H](N)CSSC[C@@H](C(=O)O)NC(=O)[C@@H]2CCCN2C(=O)[C@@H](CCC(=O)O)NC(=O)[C@H](CCC(=O)O)NC1=O; test: (§4) Compound was evaluated as substrates for vitamin K dependent carboxylase and percent CO2 incorporation was determined; summary of the method: as §1
[12] = substrate: COC(=O)[C@@H]1CSSC[C@@H](NC(C)=O)C(=O)N[C@H](CC(C)C)C(=O)N[C@@H](CCC(=O)O)C(=O)N[C@H](CCC(=O)O)C(=O)N2CCC[C@H]2C(=O)N1; test: as §4; summary of the method: as §1

Row | Molecule | Incorporation [1] | Incorporation [2] | Incorporation [3] | Incorporation [4] | Incorporation [5] | Incorporation [6] | Incorporation [7] | Km [8] | Km [9] | Km [10] | Km [11] | Km [12]
1 | CC(C)C[C@H]1NC(=O)[C@H](N)CSSC[C@@H](C(=O)O)NC(=O)[C@H](C)NC(=O)[C@@H](CCC(=O)O)NC(=O)[C@H](CCC(=O)O)NC1=O | 48% | 56% | 50% | 103% | 85% | – | – | – | – | – | – | –
2 | CC(C)C[C@H]1NC(=O)[C@H](N)CSSC[C@@H](C(=O)O)NC(=O)[C@@H](C)NC(=O)[C@@H](CCC(=O)O)NC(=O)[C@H](CCC(=O)O)NC1=O | 60% | 59% | 63% | 94% | 83% | – | – | – | – | – | – | –
3 | COC(=O)[C@@H]1CSSC[C@@H](NC(C)=O)C(=O)N[C@H](CC(C)C)C(=O)N[C@@H](CCC(=O)O)C(=O)N[C@H](CCC(=O)O)C(=O)N2CCC[C@H]2C(=O)N1 | 2.4% | – | 3.3% | 51% | – | 54% | 2.2% | – | – | – | – | –
4 | CC(C)C[C@H](NC(=O)[C@H](C)N)C(=O)N[C@@H](CCC(=O)O)C(=O)N[C@@H](CCC(=O)O)C(=O)N1CCC[C@@H]1C(=O)N[C@@H](C)C(=O)O | 16% | 24% | 14% | 99% | 134% | – | – | – | – | – | – | –
5 | CC(C)C[C@H]1NC(=O)[C@H](N)CSSC[C@@H](C(=O)O)NC(=O)[C@@H]2CCCN2C(=O)[C@@H](CCC(=O)O)NC(=O)[C@H](CCC(=O)O)NC1=O | 7% | – | 7.5% | 98% | – | 78% | 8.7% | – | – | – | – | –
6 | Vitamin K-dependent gamma-carboxylase (Rattus norvegicus), O88496 (protein) MAVHRGSARAAPASDKVQKNKPAQTSGLEQGSRMARIFGFEWADLSSWQSVVTLLNRPTDPANLAVFRFLFAFLMLLDIPQERGLSSLDRKYLDGLDVCRFPLLDALRPLPLDWMYLVYTIMFLGALGMMLGLWYRLSCMLFLLPYWYVFLLDKTSWNNHSYLYGLLAFQLTFMDANHYWSVDGLLSAQKKNAHVPLWNYTVLRGQIFIVYFIAGVKKLDADWVEGYSMEHLSRHWLFSPFKLVLSEELTSLLVVHWCGLLLDLSAGFLLFFDASRPIGLVFVSYFHCMNSQLFSIGMFPYVMLASSPLFCSAEWPRKLVARCPKRLQELLPAKAAPRPSASCVYKRARAKAGQKPGLRHHLGTVFTLLYLLEQLFLPYSHFLTQGYNNWTNGLYGYSWDMMVHSRSHQHVKITYRDGLTGELGYLNPGVFTQSRRWKDHADMLKQYATCLSLLLPKYNVTEPQIYFDIWVSINDRFQQRLFDPRVDIVQAVWSPFRRTPWVQPLLMDLSPWRTKLQDIKSSLDNHTEVVFIADFPGLHLENFVSEDLGNTSIQLLQGEVTVELVAEQKNQTLREGEKMQLPAGEYHKVYTVSSSPSCYMYIYVNTTEVALEQDLAYLQELKEKVENGSETGPLPPELQPLLEGEVKGGPEPTPLVQTFLRRQRKLQEIERRRNSPLHERFLRFVLRKLYVFRRSFLMTRISLRNLLFGRPSLEQLAQEVTYANLRPFEPVDESSASNTDSSDPHPSEPDSEHVHSEL | – | – | – | – | – | – | – | 8 mM | 8 mM | 0.001 mM | 8 mM | 8 mM
